{"source": "ChEMBL document CHEMBL1240369", "about": "“Antiviral efficacy of the novel compound BIT225 against HIV-1 release from human macrophages” (Antimicrob Agents Chemother, 2010)", "key": {"PBMC": {"test_system": "PBMC", "test": "Inhibition of Vpu ion channel in 0.05 MOI HIV1 NL4-3 infected in human PBMC cells assessed as viral inhibition measured at 5 uM after 7 days by […]", "details": "Human immunodeficiency virus 1"}, "[1]": {"test_system": "Human immunodeficiency virus 1", "test": "(§1) Inhibition of Vpu ion channel in HIV1 Ba-L in human MDM assessed as inhibition of vrius release", "outline": "(§2)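 Day 14 MDM were infected with HIV-1 Ba-L for 3 h, washed three times and cultured with compound from 10 to 0 μM (0 μM containing matched DMSO). Day 7 supernatants were assayed for RT activity and converted to percent of virus control. EC50 came from nonlinear regression; n = 6 experiments, each in triplicate.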"}, "[2]": {"test": "as §1", "design": "species or system Human immunodeficiency virus 1", "outline": "as §2"}, "MDM [3]": {"test_system": "MDM", "test": "Inhibition of Vpu ion channel in 0.01 MOI HIV1 Ba-L infected in 14 days differentiated human MDM cells assessed as number of gag copy", "type": "cell-based", "details": "Human immunodeficiency virus 1", "outline": "(§3)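 MDM differentiated for 7, 10 or 14 days were infected with HIV-1 Ba-L across a range of MOIs, washed three times with PBS and cultured 7 days with 10 μM compound or equal-volume DMSO. On day 7 postinfection, supernatant RT activity was measured (and infectivity on TZM-bl cells). Cell lysates went to real-time PCR for LTR-gag DNA, normalised to albumin copies.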"}, "[4]": {"test_system": "Human immunodeficiency virus 1", "test": "Antiviral activity against HIV1 Ba-L in human MDM assessed as inhibition integration of virus to host cell genome at 100 nM", "type": "functional, organism-based"}, "[5]": {"test_system": "Human immunodeficiency virus 1", "test": "Antiviral activity against HIV1 Ba-L in 14 days differentiated human MDM assessed as decrease in intracellular p24 level at 10 uM after 7 days by Western blot analysis", "type": "functional, organism-based", "outline": "(§4)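 Day 14 MDM were chronically infected with HIV-1 Ba-L, then given 10 μM compound or DMSO and harvested on day 28. Lysates with equal total protein (checked by β-actin) were run on a 10% polyacrylamide gel and blotted to nitrocellulose. Blots were probed with HIV-1-seropositive human serum, then HRP anti-human IgG.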"}, "MDM [6]": {"test_system": "MDM", "test": "Inhibition of Vpu ion channel in 0.001 MOI HIV1 Ba-L infected in 14 days differentiated human MDM cells assessed as viral inhibition by TZM-bl infectivity assay", "type": "cell-based", "details": "Human immunodeficiency virus 1", "outline": "as §3"}, "[7]": {"test": "Selectivity index, ratio of TC50 for human MDM cells to EC50 for HIV1 93BR029 infected in human MDM cells", "type": "toxicity, cell-based", "details": "read-out: Selectivity Index", "outline": "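Monocytes were adherence-isolated from seronegative PBMC and differentiated in DMEM with 10% human AB serum. Cells were infected with the R5 subtype F primary isolate (PBMC-grown). Antiviral effect was taken versus DMSO-treated controls. Toxicity was measured in parallel by MTT. The index is mean TC50 divided by mean EC50, from in-house experiments, n = 3.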"}, "MDM [8]": {"test_system": "MDM", "test": "Inhibition of Vpu ion channel in 0.05 MOI HIV1 Ba-L acutely infected in 14 days differentiated human MDM cells assessed as viral release after 7 days relative to control", "type": "cell-based", "details": "Human immunodeficiency virus 1", "outline": "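Day 14 MDM were acutely infected with HIV-1 Ba-L at MOI 0.05 for 3 h, washed three times with PBS, then cultured a further 7 days in DMEM10+ with 10 μM compound or equal DMSO. Virus release was measured as supernatant RT activity on day 21 of culture, relative to DMSO controls.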"}, "[9]": {"test": "Selectivity index, ratio of TC50 for human MDM cells to EC50 for HIV1 Ba-L infected in human MDM cells", "type": "toxicity, cell-based", "details": "read-out: Selectivity Index", "outline": "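Day-14 adherence-derived MDM from seronegative donors were infected with HIV-1Ba-L for 3 h, PBS-washed thrice, and cultured in DMEM10+ with compound (10 to 0 μM; DMSO vehicle). EC50 came from nonlinear regression of day-7 supernatant RT activity as % virus control (n = 6, triplicates). TC50 came from day-7 MTT (A560, % DMSO control), range extended to 1,000 μM (n = 3). SI = TC50/EC50.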"}, "MDM [10]": {"test_system": "MDM", "test": "Inhibition of Vpu ion channel in 0.01 MOI HIV1 Ba-L infected in 10 days differentiated human MDM cells assessed as number of gag copy", "type": "cell-based", "details": "Human immunodeficiency virus 1", "outline": "as §3"}, "[11]": {"test": "Selectivity index, ratio of TC50 for human MDM cells to EC50 for HIV1 5705.72 infected in human MDM cells", "type": "toxicity, cell-based", "details": "read-out: Selectivity Index"}, "[12]": {"test_system": "Human immunodeficiency virus 1", "test": "Antiviral activity against HIV1 Ba-L in human MDM assessed as inhibition integration of virus to host cell genome at 0.3125 to 10 uM", "type": "functional, organism-based"}, "[13]": {"test_system": "Human immunodeficiency virus 1", "test": "Antiviral activity against HIV1 Ba-L in 14 days differentiated human MDM assessed as decrease in intracellular viral protein at 10 uM after 7 days by Western blot analysis", "type": "functional, organism-based", "outline": "as §4"}, "[14]": {"test": "Inhibition of Vpu ion channel in HIV1 93BR029 in human MDM assessed as inhibition of vrius release", "design": "species or system Human immunodeficiency virus 1"}, "[15]": {"test_system": "Human immunodeficiency virus 1", "test": "Antiviral activity against HIV1 Ba-L in human MDM assessed as inhibition integration of virus to host cell genome at 10 nM by RT assay", "type": "functional", "details": "Human immunodeficiency virus 1, Ba-L"}, "MDM [16]": {"test_system": "MDM", "test": "Inhibition of Vpu ion channel in 0.05 MOI HIV1 Ba-L chronically infected in 14 days differentiated human MDM cells assessed as viral inhibition measured after treatment at 11 th day postinfection", "type": "cell-based", "details": "Human immunodeficiency virus 1"}, "[17]": {"test": "Inhibition of Vpu ion channel in HIV1 1064.52 in human MDM assessed as inhibition of vrius release", "design": "species or system Human immunodeficiency virus 1"}, "[18]": {"test": "Selectivity index, ratio of TC50 for human MDM cells to EC50 for HIV1 98IN017 infected in human MDM cells", "type": "toxicity, cell-based", "details": "read-out: Selectivity Index"}, "PM1": {"test_system": "PM1", "test": "Inhibition of Vpu ion channel in 0.05 MOI HIV1 NL4-3 infected in PM1 cells assessed as viral inhibition measured after 7 days by […]", "details": "Human immunodeficiency virus 1"}, "MDM [19]": {"test_system": "MDM", "test": "Inhibition of Vpu ion channel in 0.05 MOI HIV1 Ba-L chronically infected in 7 days differentiated human MDM cells assessed as reverse transcriptase activity after 21 days", "type": "cell-based", "details": "Human immunodeficiency virus 1", "outline": "(§5)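 Chronic infection model: MDM were incubated with HIV-1 Ba-L for 3 h and left 7 days unwashed, then washed three times and given a single 10 μM dose (DMSO control). Supernatants were sampled routinely for RT activity. In the washout arm, compound was removed and cells kept drug-free for an additional 20 days.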"}, "MDM [20]": {"test_system": "MDM", "test": "Inhibition of Vpu ion channel in 0.05 MOI HIV1 Ba-L chronically infected in 10-14 days differentiated human MDM cells assessed as viral inhibition after 5 days post treatment relative to control", "type": "cell-based", "details": "Human immunodeficiency virus 1", "outline": "as §5"}, "MDM [21]": {"test_system": "MDM", "test": "Inhibition of Vpu ion channel activity in 0.05 MOI HIV1 Ba-L chronically infected in 7-14 days differentiated human MDM cells assessed as viral inhibition measured after 7 days", "type": "cell-based", "details": "Human immunodeficiency virus 1", "outline": "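Day 14 MDM from 3 seronegative donors were infected with HIV-2, or with HIV-1 Ba-L as a positive control, at MOI 0.05 for 7 days. Cells were then washed free of extracellular virus and cultured ± 10 μM compound for a further 7 days. Day 28 supernatants were assayed for RT activity by chemiluminescent ELISA, with recombinant RT as the standard.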"}}, "note": "Activity calls are given as the source filed them. No cut-off for these calls is given here.", "data": [{"smiles": "Cn1cc(-c2cccc3cc(C(=O)NC(=N)N)ccc23)cn1", "values": [{"measurement": "inhibition", "setting": "PBMC", "value": 25.7, "unit": "%"}, {"measurement": "Activity", "setting": "[1]", "value": "Dose-dependent effect"}, {"measurement": "EC50", "setting": "[2]", "value": 2250, "unit": "nM"}, {"measurement": "Activity", "setting": "MDM [3]", "value": 98}, {"measurement": "Activity", "setting": "[4]", "value": "Active"}, {"measurement": "Activity", "setting": "[5]", "value": "Active"}, {"measurement": "inhibition", "setting": "MDM [6]", "value": 90.3, "unit": "%"}, {"measurement": "selectivity ratio", "setting": "[7]", "value": 111}, {"measurement": "inhibition", "setting": "MDM [8]", "value": 38, "unit": "%"}, {"measurement": "selectivity ratio", "setting": "[9]", "value": 126}, {"measurement": "Activity", "setting": "MDM [10]", "value": 1380}, {"measurement": "selectivity ratio", "setting": "[11]", "value": 39.3}, {"measurement": "Activity", "setting": "[12]", "value": "inactive"}, {"measurement": "Activity", "setting": "[13]", "value": "inactive"}, {"measurement": "EC50", "setting": "[14]", "value": 1900, "unit": "nM"}, {"measurement": "inhibition at 0.01 µM", "setting": "[15]", "value": 99, "unit": "%"}, {"measurement": "inhibition", "setting": "MDM [16]", "value": 86.3, "unit": "%"}, {"measurement": "EC50", "setting": "[17]", "value": 2700, "unit": "nM"}, {"measurement": "selectivity ratio", "setting": "[18]", "value": 4.8}, {"measurement": "inhibition", "setting": "PM1", "value": 93.1, "unit": "%"}, {"measurement": "Activity", "setting": "MDM [19]", "value": "< 2", "unit": "U/ml"}, {"measurement": "inhibition", "setting": "MDM [20]", "value": 91.5, "unit": "%"}, {"measurement": "inhibition", "setting": "MDM [21]", "value": 66.6, "unit": "%"}]}]}
